From ChEMBL document CHEMBL1148736, “N-Acylthiadiazolines, a new class of liver X receptor agonists with selectivity for LXRbeta” (J Med Chem, 2007)
The source made the active and inactive calls. The calls are words filed in the database; no cut-off is given here.

Tests used:
[1] = Bioavailability in C57BL/6 mouse at 20 mg/kg, po; assay type: ADME, organism-based; settings: in vivo
In short: (§1)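 Mouse PK study, IV and PO; compound formulated at 2.5 mg/mL in PEG300/Tween 80 (4:1). IV dose 5 mpk (AUC, Cmax, clearance, Vss); oral dose 20 mpk (AUC, Cmax, bioavailability, t1/2).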

Liver [2] = assay: Effect on SREBP1c gene expression in C57BL/6 mouse liver; assay type: functional, tissue-based
In short: (§2)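 Male C57BL/6 mice, 10 weeks old, chow-fed, gavaged daily with vehicle or compound (20–200 mpk) for 3 days. Fasted overnight before the last dose; killed 3 h later. Tissue RNA analysed by TaqMan qRT-PCR.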

[3] = molecular target: T1, Oxysterols receptor LXR-beta (Homo sapiens, UniProt P55055); assay: Agonist activity at GAL-linked human LXRbeta expressed in THP1 cells assessed as stimulation of co-activator recruitment by FRET assay; assay type: functional
T1 sequence (P55055 whole entry): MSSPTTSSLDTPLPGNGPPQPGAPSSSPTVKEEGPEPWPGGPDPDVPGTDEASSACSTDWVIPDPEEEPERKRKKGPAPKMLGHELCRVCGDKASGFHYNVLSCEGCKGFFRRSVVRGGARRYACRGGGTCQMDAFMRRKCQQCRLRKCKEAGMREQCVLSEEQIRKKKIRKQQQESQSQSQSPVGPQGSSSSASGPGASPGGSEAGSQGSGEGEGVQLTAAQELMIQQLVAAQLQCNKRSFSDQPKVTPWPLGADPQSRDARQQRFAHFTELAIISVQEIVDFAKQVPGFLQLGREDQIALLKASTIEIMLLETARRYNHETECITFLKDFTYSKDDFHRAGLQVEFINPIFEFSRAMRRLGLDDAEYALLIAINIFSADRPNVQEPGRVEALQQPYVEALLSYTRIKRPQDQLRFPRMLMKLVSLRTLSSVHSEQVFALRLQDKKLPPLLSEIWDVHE
In short: (§3)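 Cell-free TR-FRET coactivator recruitment: 20 nM His-tagged hLXRα or hLXRβ, 300 nM biotinylated SRC-1 peptide, Eu-anti-His antibody, APC-streptavidin. 12-point curves from 20 µM; 1 h at 37 °C. Duplicate. %E = maximal coactivator recruitment relative to reference dual agonist in same experiment.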

Liver [4] = assay: Effect on ABCA1 gene expression in C57BL/6 mouse liver; assay type: functional, tissue-based; in short: as §2
[5] = AUC in C57BL/6 mouse at 5 mg/kg, iv; assay type: ADME, organism-based; set-up: dose 5 mg/kg, route intravenous; settings: plasma; in short: as §1
[6] = Cmax in C57BL/6 mouse at 5 mg/kg, iv; assay type: ADME, organism-based; set-up: dose 5 mg/kg, route intravenous; settings: in vivo; in short: as §1
[7] = molecular target: T2, Oxysterols receptor LXR-alpha (Homo sapiens, UniProt Q13133); assay: Agonist activity at GAL-linked human LXRalpha expressed in THP1 cells assessed as stimulation of coactivator recruitment by FRET assay; assay type: functional; in short: as §3
T2 sequence (Q13133 whole entry): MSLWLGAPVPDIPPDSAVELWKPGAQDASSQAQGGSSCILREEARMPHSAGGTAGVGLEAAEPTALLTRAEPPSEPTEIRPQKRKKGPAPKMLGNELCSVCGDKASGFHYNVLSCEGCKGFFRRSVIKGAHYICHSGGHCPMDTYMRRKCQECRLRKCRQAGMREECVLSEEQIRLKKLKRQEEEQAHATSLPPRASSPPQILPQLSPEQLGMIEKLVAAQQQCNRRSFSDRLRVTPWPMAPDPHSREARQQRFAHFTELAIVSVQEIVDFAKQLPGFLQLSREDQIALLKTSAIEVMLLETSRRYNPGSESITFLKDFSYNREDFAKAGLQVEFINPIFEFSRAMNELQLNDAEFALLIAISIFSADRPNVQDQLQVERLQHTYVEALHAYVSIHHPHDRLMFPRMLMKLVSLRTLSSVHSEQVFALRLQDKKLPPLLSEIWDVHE

[8] = Cmax in C57BL/6 mouse at 20 mg/kg, po; assay type: ADME, organism-based; set-up: dose 20 mg/kg, route oral; settings: in vivo; in short: as §1
[9] = Volume of distribution at steady state in C57BL/6 mouse at 5 mg/kg, iv; assay type: ADME, organism-based; set-up: dose 5 mg/kg, route intravenous; settings: in vivo, read-out: Vss; in short: as §1
[10] = molecular target: T3, Oxysterols receptor LXR-beta (Homo sapiens) (UniProt P55055); assay: Agonist activity at GAL-linked human LXRbeta expressed in THP1 cells assessed as stimulation of co-activator recruitment by FRET assay relative to GW-3965; assay type: functional; in short: as §3
T3 sequence (whole entry): T1 sequence (P55055 whole entry)

[11] = AUC in C57BL/6 mouse at 20 mg/kg, po; assay type: ADME, organism-based; set-up: dose 20 mg/kg, route oral; settings: plasma; in short: as §1
THP-1 [12] = assay: Increase in ABCA1 gene expression in THP1 cells at 1 uM relative to GW-3965; assay type: functional, Homo sapiens
In short: (§4)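 THP-1 cells differentiated with 40 ng/mL PMA for 1 day, then switched to RPMI with 2% lipoprotein-deficient FBS. Compound added 6 h later at 1 or 10 µM in DMSO, incubated 24 h. ABCA1 mRNA by one-step TaqMan qRT-PCR, triplicate, multiplexed with 36B4; fold induction vs DMSO, expressed relative to reference dual agonist.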

THP-1 [13] = assay: Increase in ABCA1 gene expression in THP1 cells at 10 uM relative to GW-3965; assay type: functional, Homo sapiens; in short: as §4
[14] = molecular target: T4, Oxysterols receptor LXR-alpha (Homo sapiens) (UniProt Q13133); assay: Agonist activity at GAL-linked human LXRalpha expressed in THP1 cells assessed as stimulation of co-activator recruitment by FRET assay relative to GW-3965; assay type: functional; in short: as §3
T4 sequence (whole entry): T2 sequence (Q13133 whole entry)

[15] = Clearance in C57BL/6 mouse at 5 mg/kg, iv; assay type: ADME, organism-based; set-up: dose 5 mg/kg, route intravenous; settings: in vivo; in short: as §1
[16] = Half life in C57BL/6 mouse at 20 mg/kg, po; assay type: ADME, organism-based; set-up: dose 20 mg/kg, route oral; settings: in vivo; in short: as §1

bioavailability [1]: 11%
EC50 [3]: 76 nM
AUC [5]: 35700 ng·h/mL
Cmax [6]: 70.9 µM
EC50 [7]: 1400 nM
Cmax [8]: 6.9 µM
Vd [9]: 0.44 L/kg
Efficacy [10]: 98%
AUC [11]: 16800 ng·h/mL
Efficacy [14]: 62%
clearance [15]: 2.26 mL/min/kg
half-life [16]: 4.5 h
SMILES: COc1cccc(C2SC(c3ccc(F)cc3)=NN2C(=O)c2c(F)cc(F)cc2F)c1OC (stereo unspecified)
Activity (Liver [2]): inactive
Activity (Liver [4]): inactive
Activity (THP-1 [12]): 42%
Activity (THP-1 [13]): 53%
